Consider 13 compounds from ChEMBL document CHEMBL1154152, “Synthesis of some novel bioactive 4-oxy/thio substituted-1H-pyrazol-5(4H)-ones via efficient cross-Claisen condensation” (2009).

≈ marks a conversion by molar mass, not a printed value.

Common to all, as to assay type: functional
Experiment [1] deals with Talaromyces marneffei. Put plainly: Antifungal activity against Penicillium marneffei after 3 to 4 days by serial plate dilution method. Put shortly:
(§1)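 Sabouraud's agar made from peptone, D-glucose and agar, pH 5.7, and lawned with a fungal spore suspension in normal saline. Wells cut with an agar punch received 10–50 mg/ml test compound in DMSO; DMSO-only control plates. Triplicate plates kept at 37 °C for 3–4 days.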

For experiment [2], the system named is Aspergillus fumigatus. Put plainly: Antifungal activity against Aspergillus fumigatus after 3 to 4 days by serial plate dilution method.
The test system of experiment [3] is Aspergillus flavus. In words: Antifungal activity against Aspergillus flavus after 3 to 4 days by serial plate dilution method. Put shortly: as §1
The subject of experiment [4] is Aspergillus flavus. In words: Antifungal activity against Aspergillus flavus at 10 to 50 ug/ml after 3 to 4 days by serial plate dilution method.
The subject of experiment [5] is Trichophyton mentagrophytes. Put plainly: Antifungal activity against Trichophyton mentagrophytes after 3 to 4 days by serial plate dilution method.
In experiment [6] the test system is Klebsiella sp. Put plainly: Antibacterial activity against Klebsiella sp. after 24 hrs by disk diffusion method. As to conditions: for MIC: Klebsiella sp., 24 h. An outline of the steps: (§2)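 Discs with each concentration, in triplicate, on nutrient agar seeded with fresh bacteria. Incubated 37 °C for 24 h, with solvent and growth controls. Zones of inhibition and MIC recorded.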
(In general: A growth-free zone around the sample is the usual read-out of agar diffusion tests.)

Experiment [7] relates to Escherichia coli. In words: Antibacterial activity against Escherichia coli ATTC 25922 after 24 hrs by disk diffusion method. As to conditions: for MIC: Escherichia coli, ATTC 25922, 24 h. Put shortly:
as §2

For experiment [8], the system named is Aspergillus fumigatus. Put plainly: Antifungal activity against Aspergillus fumigatus at 10 to 50 ug/ml after 3 to 4 days by serial plate dilution method.
Experiment [9] has as its system Talaromyces marneffei. Put plainly: Antifungal activity against Penicillium marneffei at 10 to 50 ug/ml after 3 to 4 days by serial plate dilution method.
Experiment [10] concerns Trichophyton mentagrophytes. Put plainly: Antifungal activity against Trichophyton mentagrophytes at 10 to 50 ug/ml after 3 to 4 days by serial plate dilution method.
In experiment [11] the test system is Pseudomonas aeruginosa. In words: Antibacterial activity against Pseudomonas aeruginosa ATTC 27853 after 24 hrs by disk diffusion method. Particulars: for MIC: Pseudomonas aeruginosa, ATTC 27853, 24 h. An outline of the steps:
as §2

Experiment [12] relates to Staphylococcus aureus. In words: Antibacterial activity against Staphylococcus aureus ATCC 25923 after 24 hrs by disk diffusion method. Particulars: for MIC: Staphylococcus aureus, ATCC 25923, 24 h. An outline of the steps:
as §2

In general, MIC refers to the least concentration at which growth counts as inhibited. Read a high MIC as a need for much substance. With `CCC1=NN(c2ccc(F)cc2)C(=O)C1Oc1ccccc1` (configuration not stated), the MIC in experiment [1] was found to be 6.25 µg/mL (≈ 21 µM); in experiment [2], 6.25 µg/mL (≈ 21 µM); in [3], 6.25 µg/mL (≈ 21 µM); in [5], 6.25 µg/mL (≈ 21 µM); in [6], 6.25 µg/mL (≈ 21 µM); in [7], 25 µg/mL (≈ 83.8 µM). The MIC in experiment [11] and in experiment [12] was 6.25 µg/mL (≈ 21 µM) throughout. Moreover, the “inhibition zone (IZ)” value in experiment [4] stood at 19 mm; in experiment [6], 20 mm; in experiment [7] it was 14 mm; in [8], 21 mm; in [9] it was 17 mm; in experiment [10] it was 21 mm. Moreover, the “inhibition zone (IZ)” value in experiment [11] turned out to be 18 mm; in experiment [12] it was 16 mm.
For the compound `COCC1=NNC(=O)C1Oc1ccccc1` (configuration not stated), the minimal inhibitory concentration (MIC) in experiment [1] amounted to 6.25 µg/mL (≈ 28.4 µM); in [2], 6.25 µg/mL (≈ 28.4 µM); in experiment [3] it was 6.25 µg/mL (≈ 28.4 µM); in experiment [5], 6.25 µg/mL (≈ 28.4 µM); in experiment [6] it was 6.25 µg/mL (≈ 28.4 µM); in experiment [7], 25 µg/mL (≈ 114 µM). Moreover, the MIC in [11] and in [12] was 6.25 µg/mL (≈ 28.4 µM) in each case. The “inhibition zone (IZ)” value is given as 18 mm in experiment [4]; 20 mm in experiment [6]; 12 mm in [7]; 20 mm in experiment [8]; 17 mm in experiment [9]; 17 mm in experiment [10]. Further, the “inhibition zone (IZ)” value in [11] and in experiment [12] was 17 mm each time.
For `COCC1=NNC(=O)C1SCc1ccccc1` (configuration not stated), the minimum inhibitory concentration (MIC) in experiment [1], in experiment [2], in [3], in experiment [5], in experiment [6] and in [7] was 50 µg/mL (≈ 200 µM) in each case. For the same compound, the results for the minimal inhibitory concentration (MIC) in experiment [11] and in experiment [12] were 50 µg/mL (≈ 200 µM) and 6.25 µg/mL (≈ 25 µM), respectively. Besides, the “inhibition zone (IZ)” value in [4], in experiment [6], in [7], in [8], in experiment [9] and in [10] was less than 10 mm in each case. Also, the entries for the “inhibition zone (IZ)” value in [11] and in [12] were less than 10 mm and 17 mm, respectively.
For the compound `CC(C)CC1=NN(c2ccc(F)cc2)C(=O)C1Sc1ccccc1` (configuration not stated), the MIC in [1] is 6.25 µg/mL (≈ 18.3 µM); in experiment [2], 6.25 µg/mL (≈ 18.3 µM); in experiment [3], 6.25 µg/mL (≈ 18.3 µM); in [5] it was 6.25 µg/mL (≈ 18.3 µM); in experiment [6], 6.25 µg/mL (≈ 18.3 µM); in experiment [7], 25 µg/mL (≈ 73 µM). The MIC in [11] and in experiment [12] was 6.25 µg/mL (≈ 18.3 µM) in each case. For the same compound, the “inhibition zone (IZ)” value was 20 mm in experiment [4]; 19 mm in [6]; 13 mm in experiment [7]; 19 mm in experiment [8]; 19 mm in experiment [9]; 18 mm in [10]. The “inhibition zone (IZ)” value in [11] worked out at 20 mm; in experiment [12] it was 19 mm.
Take `CC(C)CC1=NN(C)C(=O)C1Oc1ccccc1` (configuration not stated): the minimal inhibitory concentration (MIC) in [1] stood at 6.25 µg/mL (≈ 25.4 µM); in [2] it was 6.25 µg/mL (≈ 25.4 µM); in [3], 6.25 µg/mL (≈ 25.4 µM); in experiment [5], 6.25 µg/mL (≈ 25.4 µM); in [6] it was 6.25 µg/mL (≈ 25.4 µM); in experiment [7], 25 µg/mL (≈ 101 µM). The minimum inhibitory concentration (MIC) in [11] and in [12] was 6.25 µg/mL (≈ 25.4 µM) each time. In addition, the “inhibition zone (IZ)” value stood at 18 mm in experiment [4]; 17 mm in experiment [6]; 12 mm in experiment [7]; 16 mm in experiment [8]; 19 mm in experiment [9]; 18 mm in experiment [10]. Further, the “inhibition zone (IZ)” value in experiment [11] and in experiment [12] was 19 mm throughout.
On to `O=C1NN=C(COc2ccccc2)C1Oc1ccccc1` (configuration not stated), for which the MIC in experiment [1], in experiment [2], in experiment [3], in experiment [5], in [6] and in experiment [7] was 6.25 µg/mL (≈ 22.1 µM) in each case. Further, the MIC in experiment [11] and in [12] was 6.25 µg/mL (≈ 22.1 µM) each time. The “inhibition zone (IZ)” value in experiment [4] turned out to be 20 mm; in experiment [6], 19 mm; in [7], 17 mm; in experiment [8], 21 mm; in [9], 18 mm; in [10], 19 mm. The “inhibition zone (IZ)” value in [11] is on record as 16 mm; in [12] it was 18 mm.
As for `Cc1cc(C2CCCCC2)n(O)c(=O)c1.NCCO` [CICLOPIROX OLAMINE], the minimal inhibitory concentration (MIC) turned out to be 6.25 µg/mL in [1], 6.25 µg/mL in [2], 3.12 µg/mL in experiment [3] and 3.12 µg/mL in experiment [5]. Besides, the “inhibition zone (IZ)” value in [4] is reported as 27 mm; in experiment [8], 26 mm; in experiment [9], 23 mm; in [10] it was 27 mm.
With `O=C(O)c1cn(C2CC2)c2cc(N3CCNCC3)c(F)cc2c1=O` [CIPROFLOXACIN], the “inhibition zone (IZ)” value in [6] was 24 mm; in experiment [7], 32 mm; in experiment [11], 28 mm; in experiment [12], 23 mm. The MIC in experiment [6], in [7], in experiment [11] and in [12] was 6.25 µg/mL (≈ 18.9 µM) in each case.
As to `CC(C)CC1=NNC(=O)C1Sc1ccccc1` (configuration not stated), the minimal inhibitory concentration (MIC) in [1], in experiment [2], in [3], in [5], in experiment [6] and in experiment [7] was 6.25 µg/mL (≈ 25.2 µM) in each case. In addition, the MIC in experiment [11] and in experiment [12] was 6.25 µg/mL (≈ 25.2 µM) throughout. Also, the “inhibition zone (IZ)” value in experiment [4] was 18 mm; in [6], 21 mm; in experiment [7], 21 mm; in [8], 18 mm; in experiment [9] it was 18 mm; in [10], 21 mm. Moreover, the “inhibition zone (IZ)” value in experiment [11] came to 18 mm; in [12], 19 mm.
Consider `CC(C)C1=NNC(=O)C1Sc1ccccc1` (configuration not stated), for which the minimal inhibitory concentration (MIC) in experiment [1], in experiment [2], in [3], in experiment [5], in experiment [6] and in experiment [7] was 6.25 µg/mL (≈ 26.7 µM) each time. Also, the MIC in experiment [11] and in experiment [12] was 6.25 µg/mL (≈ 26.7 µM) each time. Besides, the “inhibition zone (IZ)” value in [4] is given as 18 mm; in experiment [6], 16 mm; in [7] it was 18 mm; in experiment [8], 20 mm; in experiment [9] it was 19 mm; in [10], 16 mm. In addition, the “inhibition zone (IZ)” value in [11] is on record as 17 mm; in experiment [12], 20 mm.
In the case of `CCC1=NNC(=O)C1Oc1ccccc1` (configuration not stated), the MIC in experiment [1], in experiment [2], in experiment [3], in experiment [5], in [6] and in experiment [7] was 6.25 µg/mL (≈ 30.6 µM) in each case. Further, the minimal inhibitory concentration (MIC) in experiment [11] and in [12] was 6.25 µg/mL (≈ 30.6 µM) in each case. Also, the “inhibition zone (IZ)” value in [4] stood at 21 mm; in experiment [6] it was 16 mm; in [7] it was 18 mm; in experiment [8], 17 mm; in experiment [9] it was 18 mm; in experiment [10], 16 mm. Also, the “inhibition zone (IZ)” value was found to be 20 mm in experiment [11] and 19 mm in experiment [12].
For `CCC1=NNC(=O)C1SCc1ccccc1` (configuration not stated), the minimum inhibitory concentration (MIC) in [1], in [2], in [3], in experiment [5], in [6] and in [7] was 6.25 µg/mL (≈ 26.7 µM) throughout. Also, the minimum inhibitory concentration (MIC) in experiment [11] and in experiment [12] was 6.25 µg/mL (≈ 26.7 µM) in each case. In addition, the “inhibition zone (IZ)” value in [4] came out at 17 mm; in experiment [6] it was 17 mm; in experiment [7] it was 17 mm; in experiment [8], 17 mm; in [9] it was 19 mm; in experiment [10], 17 mm. For the same compound, the “inhibition zone (IZ)” value in experiment [11] turned out to be 20 mm; in [12] it was 16 mm.
Regarding `CC1=NNC(=O)C1OCc1cccc(Br)c1` (configuration not stated), the MIC in experiment [1] turned out to be 6.25 µg/mL (≈ 22.1 µM); in experiment [2], 6.25 µg/mL (≈ 22.1 µM); in experiment [3] it was 6.25 µg/mL (≈ 22.1 µM); in experiment [5] it was 6.25 µg/mL (≈ 22.1 µM); in experiment [6], 6.25 µg/mL (≈ 22.1 µM); in experiment [7] it was 25 µg/mL (≈ 88.3 µM). For the same compound, the minimal inhibitory concentration (MIC) in experiment [11] and in [12] was 6.25 µg/mL (≈ 22.1 µM) in each case. The “inhibition zone (IZ)” value in experiment [4] is recorded as 19 mm; in [6] it was 19 mm; in experiment [7] it was 11 mm; in [8], 18 mm; in experiment [9] it was 18 mm; in experiment [10], 20 mm. Moreover, the results for the “inhibition zone (IZ)” value in [11] and in experiment [12] were 18 mm and 21 mm, respectively.
